Results pooled from the literature.
Compare with care: the assays were run in different laboratories.
Target: Cyclin-dependent kinase 7 (CDK7, Homo sapiens, UniProt P50613)

Compound | test | setting | remaining binding [%]
CS(=O)(=O)NCC[C@H](NC(=O)c1cncc2c1cnn2-c1ccc(F)cc1)c1ccnc(S(C)(=O)=O)c1 | cell-free assay, competition with immobilised ligand | 1 µM | 100
c1cncc(-c2cccc(Nc3nccc(NC4CCCCC4)n3)c2)c1 | binding, competition with immobilised ligand | 10 µM | 46
CN(CCCC(F)(F)F)c1nccc(-c2cnn3ncccc23)n1 | binding | 1 µM | 87
O=C(c1ccc(Nc2nccc(-c3cc4ccccc4s3)n2)cc1)N1CCC(N2CCCC2)CC1 | binding, competition with immobilised ligand | 1 µM | 12
C[C@@H]1CCN(c2nccc(-c3cnn4ncccc34)n2)C1 | binding | 1 µM | 35
CN(C)c1ncnc(-c2ccc3nc(Nc4cc(CN5CCN(C(=O)CC(F)(F)F)CC5)ccn4)[nH]c3c2)c1Cl | cell-free assay, competition with immobilised ligand | 1 µM | 80
N[C@H]1CCN(c2nccc(-c3cnn4ncccc34)n2)C1 | binding | 1 µM | 59
O=C(NS(=O)(=O)c1ccc(NCC2CCOCC2)c([N+](=O)[O-])c1)c1ccc(N2CCN(Cc3ccc(C(F)(F)F)cc3-c3ccc(Cl)cc3)CC2)cc1Oc1cnc2[nH]ccc2c1 | cell-free assay, competition with immobilised ligand | 1 µM | 96
COc1cnc(Nc2cccc(S(N)(=O)=O)c2)nc1N1CCN(c2ccccc2)CC1 | binding, competition with immobilised ligand | 1 µM | 84
CN(C)c1nccc(-c2cnn3ncccc23)n1 | binding | 1 µM | 82
O=C(c1ccc(Nc2ncc(Cl)c(-c3cc4ccccc4s3)n2)cc1)N1CCC(N2CCCC2)CC1 | binding, competition with immobilised ligand | 1 µM | 1.5
O=C(Nc1c[nH]nc1C(=O)NC1CCNCC1)c1cc(F)cc(F)c1 | binding, competition with immobilised ligand | 1 µM | 5.6
CNC(=O)[C@@H]1CC[C@@H](n2c(-c3ccc4cnccc4c3)nc3ccc(C(=O)NCc4cccc(C(N)=O)c4)cc32)C1 | binding, competition with immobilised ligand | 1 µM | 100
N#Cc1ccccc1CSc1nnc2c(n1)[nH]c1ccccc12 | binding, competition with immobilised ligand | 10 µM | 94
O=C(NCCCC1CCCCC1)c1ccc(CNC(=O)c2cnn(-c3ccccc3)c2C(F)(F)F)cc1 | cell-free assay, competition with immobilised ligand | 0.1 µM | 100
C[C@@H]1CN(c2ccc3ncc(-c4ccc5[nH]nc(C6CC6)c5c4)n3n2)C[C@H](C)O1 | binding, competition with immobilised ligand | 0.5 µM | 23
O=C(O)c1cc(-c2ccc(C3CCNCC3)cc2)c2ccc(-c3ccc(C(F)(F)F)cc3)cc2c1 | cell-free assay, competition with immobilised ligand | 1 µM | 82
O=C(NCCCN1CCOCC1)c1ccc(Nc2nccc(-c3cc4ccccc4s3)n2)cc1 | binding, competition with immobilised ligand | 1 µM | 40
C[C@@H](c1ccc(-n2cnc3c(N)ncnc32)cc1)N1CCc2nn(C)c(Cc3ccccc3)c2C1=O | binding, competition with immobilised ligand | 0.1 µM | 45
COC(=O)Nc1nc2ccc(C(=O)c3ccccc3)cc2[nH]1 | cell-free assay, competition with immobilised ligand | 10 µM | 11
CC1CCCN1c1nccc(-c2cnn3ncccc23)n1 (stereo not drawn) | binding | 1 µM | 100
O=C(Nc1cccnn1)N1CC(C/C=C/c2cncc(Oc3ccc(C(F)(F)F)cn3)n2)C1 | cell-free assay, competition with immobilised ligand | 1 µM | 81
Cc1cnn2ncc(-c3ccnc(N(C)C)n3)c2c1 | binding | 1 µM | 61
CCC(=N\O)/C(C)=C/c1ccc(F)cc1 | cell-free assay, competition with immobilised ligand | 1 µM | 60
